Experimental data gathered from unrelated publications.
Compare with care: the assays were run in different laboratories.
Target: Tyrosine-protein kinase CSK (CSK, Homo sapiens, UniProt P41240)

C[C@@H]1CCN(c2nccc(-c3cnn4ncccc34)n2)C1 — remaining binding (binding; 1 µM): 89%
COc1cnc(Nc2cccc(S(N)(=O)=O)c2)nc1N1CCN(c2ccccc2)CC1 — remaining binding (binding; competition with immobilised ligand; 1 µM): 100%
Cc1cnn2ncc(-c3ccnc(N(C)C)n3)c2c1 — remaining binding (binding; 1 µM): 99%
COc1cnc(Nc2cccc(S(N)(=O)=O)c2)nc1N1CCN(c2ccccc2)C(=O)C1 — remaining binding (binding; competition with immobilised ligand; 1 µM): 100%
Nc1ncc2c(n1)-c1c([nH]c3ccc(C#CC4CC4)cc13)CCCC2 — remaining binding (binding; competition with immobilised ligand; 1 µM): 96%
O=C(c1ccc(Nc2ncc(Cl)c(-c3ccc(Cl)s3)n2)cc1)N1CCC(N2CCCC2)CC1 — remaining binding (binding; competition with immobilised ligand; 1 µM): 75%
CN(C)c1ncc(F)c(-c2cnn3ncccc23)n1 — remaining binding (binding; 1 µM): 98%
Cc1ccc(-n2nc(C(C)(C)C)cc2NC(=O)Nc2ccc(-n3c(N)c(C(N)=O)c4nc5ccc(NCCCN)cc5nc43)cc2)cc1 — remaining binding (cell-free assay; competition with immobilised ligand; 1 µM): 0.65%
O=C(NCCCN1CCOCC1)c1ccc(Nc2ncc(Cl)c(-c3ccc(Cl)s3)n2)cc1 — remaining binding (binding; competition with immobilised ligand; 1 µM): 86%
CC(C)CC(=O)N1CCc2nc(-c3ccc(Br)cc3)nc(N(C)Cc3ccccc3)c2C1 — remaining binding (cell-free assay; competition with immobilised ligand; 0.1 µM): 100%
F[C@@H]1CCN(c2nccc(-c3cnn4ncccc34)n2)C1 — remaining binding (binding; 1 µM): 100%
N#Cc1ccc(Nc2ccc3[nH]c(=O)[nH]c3c2)c(Cl)c1 — remaining binding (cell-free assay; competition with immobilised ligand; 1 µM): 89%
O=C(c1ccc(Nc2nccc(-c3cc4ccccc4s3)n2)cc1)N1CCC(N2CCCC2)CC1 — remaining binding (binding; competition with immobilised ligand; 1 µM): 100%
O=C(Nc1cnc(Oc2ccc(F)cc2)nc1)N1CCc2ncccc2[C@@H]1c1ccc(F)cc1 — remaining binding (cell-free assay; competition with immobilised ligand; 1 µM): 100%
c1cnn2ncc(-c3ccnc(N4CCC45COC5)n3)c2c1 — remaining binding (binding; 1 µM): 88%
Nc1c(C(=O)NCc2ccc(C(=O)NCCCC3CCCCC3)cc2)cnn1-c1ccccc1 — remaining binding (cell-free assay; competition with immobilised ligand; 0.1 µM): 100%
O=C(Nc1c[nH]nc1C(=O)NC1CCNCC1)c1cc(F)cc(F)c1 — remaining binding (binding; competition with immobilised ligand; 1 µM): 100%
COc1ccc2c(c1)O[C@@H](c1ccc(OC)c(OC)c1)C[C@H]2NC(=O)C1(c2ccc3c(c2)OC(F)(F)O3)CC1 — remaining binding (cell-free assay; competition with immobilised ligand; 1 µM): 87%
N[C@@H]1CCN(c2nccc(-c3cnn4ncccc34)n2)C1 — remaining binding (binding; 1 µM): 94%
O=C(NCCCC1CCCCC1)c1ccc(CNC(=O)c2cnn(-c3ccccc3)c2C(F)(F)F)cc1 — remaining binding (cell-free assay; competition with immobilised ligand; 0.1 µM): 100%
CCN1CCN(Cc2ccc(C(=O)Nc3ccc(C)c(Oc4ccc5c(c4)CC(=O)N5)c3)cc2C(F)(F)F)CC1 — remaining binding (binding; competition with immobilised ligand; 1 µM): 100%
